From ChEMBL document CHEMBL3232994, “Searching for new derivatives of neocryptolepine: synthesis, antiproliferative, antimicrobial and antifungal activities” (Eur J Med Chem, 2014)
In brackets after ≈: the same amount, converted by molar mass. Activity calls are given as the source filed them. The calls are words filed in the database; no cut-off is given here.

How the values were obtained:
Micrococcus luteus [1] = assay: Antibacterial activity against Micrococcus luteus ATCC 10240 assessed as growth inhibition after 18 hrs by two-fold serial dilution method; format: functional; conditions: ATCC 10240, 18 h
How it was run: (§1)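 Twofold serial agar dilution on Mueller–Hinton II agar per CLSI. Final inoculum 10⁴ CFU/mL, except Enterococcus hirae ATCC 10541 at 10⁵ CFU/mL. MIC read after 18 h at 35 °C.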

Bacillus spizizenii = assay: Antibacterial activity against Bacillus subtilis ATCC 6633 assessed as growth inhibition after 18 hrs by two-fold serial dilution method; format: functional; conditions: ATCC 6633, 18 h; how it was run: as §1
Staphylococcus aureus [2] = assay: Antibacterial activity against Staphylococcus aureus ATCC 29213 assessed as growth inhibition after 18 hrs by two-fold serial dilution method; format: functional; conditions: ATCC 29213, 18 h; how it was run: as §1
Micrococcus luteus [3] = assay: Antibacterial activity against Micrococcus luteus ATCC 9341 assessed as growth inhibition after 18 hrs by two-fold serial dilution method; conditions: ATCC 9341, 18 h
Staphylococcus aureus [4] = assay: Antibacterial activity against Staphylococcus aureus ATCC 6538 assessed as growth inhibition after 18 hrs by two-fold serial dilution method; format: functional; conditions: ATCC 6538, 18 h; how it was run: as §1
Enterococcus hirae = assay: Antibacterial activity against Enterococcus hirae ATCC 10541 assessed as growth inhibition after 18 hrs by two-fold serial dilution method; format: functional; conditions: ATCC 10541, 18 h; how it was run: as §1
[5] = tested on: Staphylococcus epidermidis; assay: Antibacterial activity against Staphylococcus epidermidis ATCC 12228 assessed as growth inhibition after 18 hrs by two-fold serial dilution method; format: functional; conditions: ATCC 12228, 18 h; how it was run: as §1
Staphylococcus aureus [6] = assay: Antibacterial activity against Staphylococcus aureus NCTC 4163 assessed as growth inhibition after 18 hrs by two-fold serial dilution method; format: functional; conditions: NCTC 4163, 18 h; how it was run: as §1
Staphylococcus aureus [7] = assay: Antibacterial activity against Staphylococcus aureus ATCC 25923 assessed as growth inhibition after 18 hrs by two-fold serial dilution method; format: functional; conditions: ATCC 25923, 18 h; how it was run: as §1
Bacillus cereus = assay: Antibacterial activity against Bacillus cereus ATCC 11778 assessed as growth inhibition after 18 hrs by two-fold serial dilution method; format: functional; conditions: ATCC 11778, 18 h; how it was run: as §1
Candida albicans [8] = assay: Antifungal activity against Candida albicans ATCC 90028 assessed as growth inhibition after 18 hrs by two-fold serial dilution method; format: functional; conditions: ATCC 90028, 18 h
How it was run: (§2)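 MIC by twofold serial dilution on RPMI agar per CLSI. Final inoculum 10⁴ CFU/mL. Plates read after 18 h at 35 °C.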

Candida albicans [9] = assay: Antifungal activity against Candida albicans SN250 assessed as growth inhibition after 18 hrs by two-fold serial dilution method; format: functional; conditions: SN250, 18 h
Candida parapsilosis = assay: Antifungal activity against Candida parapsilosis ATCC 22019 assessed as growth inhibition after 18 hrs by two-fold serial dilution method; format: functional; conditions: Lodderomyces parapsilosis, ATCC 22019, 18 h
Candida albicans [10] = assay: Antifungal activity against Candida albicans ATCC 10231 assessed as growth inhibition after 18 hrs by two-fold serial dilution method; format: functional; conditions: ATCC 10231, 18 h; how it was run: as §2
Candida albicans [11] = assay: Antifungal activity against Candida albicans SN250 assessed as […] at 2.4 to 625 ug/mL after 24 hrs by XTT reduction assay; format: functional, organism-based
KB = assay: Cytotoxicity against human KB cells assessed as growth inhibition after 72 hrs by SRB assay; format: functional, cell-based
How it was run: (§3)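 Cells were seeded at 10⁴/well in RPMI 1640/Opti-MEM (1:1) with 5% FBS, plus 0.01 mg/mL insulin for MCF-7, 24 h before dosing. Agents in water/medium were given at four tenfold final levels for 72 h. Cells were fixed with cold 50% TCA (1 h, 4 °C), stained with 0.4% SRB, cell-free blank. Triplicate wells, 3–5 repeats. IC50 relative to untreated control.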

Candida albicans [12] = assay: Antifungal activity against Candida albicans SN250 assessed as inhibition of biofilm formation < MIC after 24 hrs by XTT reduction assay; format: functional, organism-based
BALB/3T3 = assay: Cytotoxicity against mouse BALB/3T3 cells assessed as growth inhibition after 72 hrs by SRB assay; format: cell-based; conditions: BALB/3T3, 72 h
How it was run: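 Mouse fibroblasts were kept in Dulbecco medium with 10% FBS, L-glutamine and pyruvate, and seeded at 10⁴/well 24 h before dosing. Agents were given at four tenfold final levels for 72 h. Cells were TCA-fixed (50%, 4 °C, 1 h) and stained with 0.4% SRB in 1% acetic acid. Triplicate wells, 3–5 repeats. IC50 versus untreated cells.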

LoVo = assay: Cytotoxicity against human LoVo cells assessed as growth inhibition after 72 hrs by SRB assay; format: functional, cell-based; how it was run: as §3
A549 = assay: Cytotoxicity against human A549 cells assessed as growth inhibition after 72 hrs by SRB assay; format: functional, cell-based; conditions: A549, 72 h; how it was run: as §3
MCF7 = assay: Cytotoxicity against human MCF7 cells assessed as growth inhibition after 72 hrs by SRB assay; format: functional, cell-based; conditions: MCF7, 72 h; how it was run: as §3

| Compound | MIC (Micrococcus luteus [1]) [µg/mL] | MIC (Bacillus spizizenii) [µg/mL] | MIC (Staphylococcus aureus [2]) [µg/mL] | MIC (Micrococcus luteus [3]) [µg/mL] | MIC (Staphylococcus aureus [4]) [µg/mL] | MIC (Enterococcus hirae) [µg/mL] | MIC [5] [µg/mL] | MIC (Staphylococcus aureus [6]) [µg/mL] | MIC (Staphylococcus aureus [7]) [µg/mL] | MIC (Bacillus cereus) [µg/mL] | MIC (Candida albicans [8]) [µg/mL] | MIC (Candida albicans [9]) [µg/mL] | MIC (Candida parapsilosis) [µg/mL] | MIC (Candida albicans [10]) [µg/mL] | inhibition (Candida albicans [11]) | IC50 (KB) [nM] | inhibition (Candida albicans [12]) | IC50 (BALB/3T3) [nM] | further results |
| --- | --- | --- | --- | --- | --- | --- | --- | --- | --- | --- | --- | --- | --- | --- | --- | --- | --- | --- | --- |
| O=C(O)c1cn(C2CC2)c2cc(N3CCNCC3)c(F)cc2c1=O [CIPROFLOXACIN] | 1 (≈ 3.02 µM) | < 0.125 | 0.5 (≈ 1.51 µM) | 2 (≈ 6.04 µM) | 0.25 (≈ 0.754 µM) | 4 (≈ 12.1 µM) | 0.25 (≈ 0.754 µM) | 0.25 (≈ 0.754 µM) | 0.5 (≈ 1.51 µM) | 1 (≈ 3.02 µM) | – | – | – | – | – | – | – | – | – |
| Cc1c2c3cc(NC(=O)CNC(=O)CN)ccc3nc-2n(C)c2ccccc12.Cl.Cl | 200 | 100 | > 200 | 200 | > 200 | > 200 | > 200 | > 200 | > 200 | > 200 | 200 | 200 | 200 | 200 | inactive | – | – | – | – |
| Cc1c2c3ccccc3nc-2n(C)c2ccc(NC(=O)[C@@H](N)Cc3cnc[nH]3)cc12.Cl | > 200 | > 200 | > 200 | > 200 | > 200 | > 200 | > 200 | > 200 | > 200 | > 200 | > 200 | 250 | > 200 | > 200 | inactive | 3880 | – | – | – |
| Cc1c2c3cc(NC(=O)CN)ccc3nc-2n(C)c2ccccc12.Cl.Cl | 6.25 | 12.5 | 100 | 6.25 | 50 | 100 | 25 | 50 | 50 | 50 | 50 | 15.6 | 25 | 25 | – | – | Active | – | – |
| Cc1c2c3ccccc3nc-2n(C)c2ccc(NC(=O)[C@@H]3CCCN3)cc12.Cl | 6.25 | 6.25 | 50 | 6.25 | 12.5 | 100 | 12.5 | 12.5 | 50 | 25 | 50 | 31.2 | 50 | 100 | – | 470 | – | 540 | IC50 (LoVo): 70 nM; IC50 (A549): 120 nM; IC50 (MCF7): 620 nM |
| OC(Cn1cncn1)(Cn1cncn1)c1ccc(F)cc1F [FLUCONAZOLE] | – | – | – | – | – | – | – | – | – | – | 1 (≈ 3.27 µM) | – | 2 (≈ 6.53 µM) | 1 (≈ 3.27 µM) | – | – | – | – | – |
| Cc1c2c3cc(NC(=O)CNC(=O)[C@@H]4CCCN4)ccc3nc-2n(C)c2ccccc12.Cl.Cl | 50 | 100 | 100 | 50 | > 200 | > 200 | 100 | > 200 | > 200 | > 200 | 200 | 200 | 200 | 200 | inactive | – | – | – | – |
| Cc1c2c3cc(NC(=O)[C@@H](N)Cc4cnc[nH]4)ccc3nc-2n(C)c2ccccc12.Cl | > 200 | > 200 | > 200 | > 200 | > 200 | > 200 | > 200 | > 200 | > 200 | > 200 | > 200 | 125 | > 200 | > 200 | – | – | – | – | – |
| Cc1c2c3ccccc3nc-2n(C)c2ccc(NC(=O)CNC(=O)CN)cc12.Cl | > 200 | > 200 | > 200 | > 200 | > 200 | > 200 | > 200 | > 200 | > 200 | > 200 | > 200 | > 500 | > 200 | > 200 | inactive | 1540 | – | 2110 | IC50 (LoVo): 1170 nM; IC50 (A549): 1440 nM; IC50 (MCF7): 4110 nM |
| Cc1c2c3ccccc3nc-2n(C)c2ccccc12 | 50 (≈ 203 µM) | 50 (≈ 203 µM) | 100 (≈ 406 µM) | 50 (≈ 203 µM) | 100 (≈ 406 µM) | 200 (≈ 812 µM) | 100 (≈ 406 µM) | 100 (≈ 406 µM) | 200 (≈ 812 µM) | 100 (≈ 406 µM) | 12.5 (≈ 50.7 µM) | 12.5 (≈ 50.7 µM) | 12.5 (≈ 50.7 µM) | 12.5 (≈ 50.7 µM) | – | – | Active | 5770 | – |
| Cc1c2c3cc(NC(=O)[C@@H]4CCCN4)ccc3nc-2n(C)c2ccccc12.Cl.Cl | 6.25 | 12.5 | 50 | 6.25 | 12.5 | 100 | 12.5 | 12.5 | 50 | 50 | 200 | 200 | 200 | 200 | – | – | Active | – | – |
| Cc1c2c3ccccc3nc-2n(C)c2ccc(NC(=O)CN)cc12.Cl | 12.5 | 12.5 | 12.5 | 6.25 | 12.5 | 100 | 12.5 | 12.5 | 12.5 | 50 | 100 | 15.6 | 100 | 100 | – | 420 | Active | 420 | IC50 (LoVo): 60 nM; IC50 (A549): 80 nM; IC50 (MCF7): 460 nM |
